Measurements: ChEMBL document CHEMBL1833926, “Bicyclic heteroaryl inhibitors of stearoyl-CoA desaturase: from systemic to liver-targeting inhibitors” (Bioorg Med Chem Lett, 2011)
The source made the active and inactive calls. The rule behind the calls is not given here.

Assays:
[1] = target: Acyl-CoA (8-3)-desaturase (Homo sapiens) (UniProt O60427); assay: Inhibition of delta-5 desaturase
[2] = target: T1, Acyl-CoA 6-desaturase (Homo sapiens) (UniProt O95864); assay: Inhibition of delta-6 desaturase
T1 sequence (whole entry): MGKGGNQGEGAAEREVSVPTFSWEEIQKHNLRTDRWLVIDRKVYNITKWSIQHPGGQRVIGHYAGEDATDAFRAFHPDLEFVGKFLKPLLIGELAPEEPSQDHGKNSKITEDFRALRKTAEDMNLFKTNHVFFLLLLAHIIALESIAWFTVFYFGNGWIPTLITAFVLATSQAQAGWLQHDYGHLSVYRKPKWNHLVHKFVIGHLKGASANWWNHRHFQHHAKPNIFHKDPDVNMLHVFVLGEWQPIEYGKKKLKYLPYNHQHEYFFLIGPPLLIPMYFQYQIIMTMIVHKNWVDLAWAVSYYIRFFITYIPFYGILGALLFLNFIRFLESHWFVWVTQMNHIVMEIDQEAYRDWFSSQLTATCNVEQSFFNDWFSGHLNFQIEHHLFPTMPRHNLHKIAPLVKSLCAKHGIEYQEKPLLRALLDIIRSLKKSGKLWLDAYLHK

Stearoyl-CoA desaturase = target: T2, Stearoyl-CoA desaturase (Homo sapiens, UniProt O00767); assay: Inhibition of SCD1 in human HepG2 cells; type: cell-based
T2 sequence (O00767 whole entry): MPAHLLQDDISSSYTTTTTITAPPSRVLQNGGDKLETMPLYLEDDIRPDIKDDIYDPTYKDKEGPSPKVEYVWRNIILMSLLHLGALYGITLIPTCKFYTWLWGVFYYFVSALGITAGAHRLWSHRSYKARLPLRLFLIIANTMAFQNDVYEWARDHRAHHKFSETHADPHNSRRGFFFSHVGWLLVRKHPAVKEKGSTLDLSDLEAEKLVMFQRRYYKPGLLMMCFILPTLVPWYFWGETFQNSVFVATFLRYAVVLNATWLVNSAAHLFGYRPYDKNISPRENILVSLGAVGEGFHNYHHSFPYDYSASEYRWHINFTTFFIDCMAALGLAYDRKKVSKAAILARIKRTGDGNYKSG

Acyl-CoA desaturase 1 [3] = target: T3, Acyl-CoA desaturase 1 (Rattus norvegicus, UniProt P07308); assay: Inhibition of rat SCD1 in rat liver microsome
T3 sequence (P07308 whole entry): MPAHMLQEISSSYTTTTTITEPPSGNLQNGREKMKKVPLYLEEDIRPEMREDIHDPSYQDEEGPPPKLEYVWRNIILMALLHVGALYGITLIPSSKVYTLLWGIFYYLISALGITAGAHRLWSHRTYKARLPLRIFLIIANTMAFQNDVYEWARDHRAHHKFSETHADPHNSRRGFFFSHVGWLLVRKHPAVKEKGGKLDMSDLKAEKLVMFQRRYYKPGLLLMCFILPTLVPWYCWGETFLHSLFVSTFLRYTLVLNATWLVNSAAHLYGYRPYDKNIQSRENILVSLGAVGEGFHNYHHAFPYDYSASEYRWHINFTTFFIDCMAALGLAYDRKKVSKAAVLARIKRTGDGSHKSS

[4] = AUC (0 to 24 hrs) in C57BL/6 mouse at 10 mg/kg, po; type: ADME, organism-based, C57BL6; design: time < 24 hr, dose 10 mg/kg, route oral; settings: whole blood
In short: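 Oral gavage, 10 mg/kg in 0.5% methocel, to C57BL6 mice; whole blood exposure measured over 0–24 h as AUC.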

[5] = Ratio of drug uptake in liver to harderian glands in C57BL/6 mouse at 10 mg/kg, po after 6 hrs; type: ADME, organism-based, C57BL6; design: dose 10 mg/kg, route oral; settings: in vivo
In short: (§1)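 Single oral dose of 10 mg/kg in 0.5% methocel given to C57BL6 mice on normal chow. Drug levels measured 6 h post-dose in liver, white adipose, skin and Harderian glands. Liver/tissue fold selectivity taken from these levels.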

[6] = Ratio of drug uptake in liver to skin in C57BL/6 mouse liver at 10 mg/kg, po after 6 hrs; type: ADME, organism-based, C57BL6; design: dose 10 mg/kg, route oral; settings: in vivo; in short: as §1
Acyl-CoA desaturase 1 [7] = target: T3, Acyl-CoA desaturase 1; assay: Inhibition of SCD1 in rat Hep cells; type: cell-based
In short: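 Whole-cell SCD1 inhibition measured in rat hepatocytes, which express OATP transporters, in the presence of 10% fetal bovine serum; IC50 determined.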

[8] = Ratio of drug uptake in liver to adipose tissue in C57BL/6 mouse at 10 mg/kg, po after 6 hrs; type: ADME, organism-based, C57BL6; design: dose 10 mg/kg, route oral; settings: in vivo; in short: as §1
HepG2 [9] = assay: Ratio of IC50 for SCD1 in human HepG2 cells to IC50 for SCD1 in rat Hep cells; type: cell-based
In short: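 Fold shift computed as hHepG2 whole-cell IC50 over rat hepatocyte IC50.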

HepG2 [10] = assay: Ratio of IC50 for SCD1 in human HepG2 cells to IC50 for rat SCD1; type: cell-based
In short: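 Fold shift computed as hHepG2 whole-cell IC50 over the SCD1-induced rat liver microsomal enzyme IC50.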

[11] = Drug uptake in C57BL/6 mouse liver at 10 mg/kg, po after 6 hrs; type: ADME, organism-based, C57BL6; design: dose 10 mg/kg, route oral; settings: read-out: Drug uptake; in short: as §1
[12] = Drug uptake in C57BL/6 mouse adipose tissue at 10 mg/kg, po after 6 hrs; type: ADME, organism-based, C57BL6; design: dose 10 mg/kg, route oral; settings: in vivo; in short: as §1
Mus musculus [13] = assay: Inhibition of SCD1 activity in high carbohydrate diet fed C57BL/6 mouse assessed as reduction in conversion of [1-14C]stearic acid to [1-14C]oleic acid at 60 mg/kg, po after 3 hrs; type: functional, organism-based; design: dose 60 mg/kg; settings: C57BL6
In short: (§2)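 Mouse liver PD assay in C57BL6 mice on a high carbohydrate diet, n = 5/group. Compound given orally in 0.5% methocel. At 1 h, [1-14C]-stearic acid in 60% aqueous PEG 200 given iv. Livers harvested 2 h after tracer. Lipids hydrolyzed; SCD1 activity index = 14C-oleic/14C-stearic acid ratio.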

[14] = Plasma concentration in C57BL/6 mouse at 60 mg/kg, po after 3 hrs; type: ADME, organism-based, C57BL6; design: dose 60 mg/kg, route oral
In short: (§3)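 Drug levels in liver and plasma measured in the mouse liver PD study. C57BL6 mice on a high carbohydrate diet received an oral dose in 0.5% methocel. Samples were taken 3 h post-dose, with livers harvested 2 h after iv [1-14C]-stearic acid tracer.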

[15] = Apparent permeability across pig LLC-PK1 cells; type: ADME, cell-based, Sus scrofa
[16] = Drug uptake in C57BL/6 mouse liver at 60 mg/kg, po after 3 hrs; type: ADME, organism-based, C57BL6; design: dose 60 mg/kg, route oral; settings: read-out: Drug uptake; in short: as §3
[17] = Drug uptake in C57BL/6 mouse liver at 30 mg/kg, po after 3 hrs; type: ADME, organism-based, C57BL6; design: dose 30 mg/kg, route oral; settings: read-out: Drug uptake; in short: as §3
[18] = Plasma concentration in C57BL/6 mouse at 30 mg/kg, po after 3 hrs; type: ADME, organism-based, C57BL6; design: dose 30 mg/kg, route oral; in short: as §3
Mus musculus [19] = assay: Inhibition of SCD1 activity in high carbohydrate diet fed C57BL/6 mouse assessed as reduction in conversion of [1-14C]stearic acid to [1-14C]oleic acid at 30 mg/kg, po after 3 hrs; type: functional; settings: C57BL6, 3 h; in short: as §2

Sequence of Acyl-CoA (8-3)-desaturase (Homo sapiens) (O60427 whole entry, looked up): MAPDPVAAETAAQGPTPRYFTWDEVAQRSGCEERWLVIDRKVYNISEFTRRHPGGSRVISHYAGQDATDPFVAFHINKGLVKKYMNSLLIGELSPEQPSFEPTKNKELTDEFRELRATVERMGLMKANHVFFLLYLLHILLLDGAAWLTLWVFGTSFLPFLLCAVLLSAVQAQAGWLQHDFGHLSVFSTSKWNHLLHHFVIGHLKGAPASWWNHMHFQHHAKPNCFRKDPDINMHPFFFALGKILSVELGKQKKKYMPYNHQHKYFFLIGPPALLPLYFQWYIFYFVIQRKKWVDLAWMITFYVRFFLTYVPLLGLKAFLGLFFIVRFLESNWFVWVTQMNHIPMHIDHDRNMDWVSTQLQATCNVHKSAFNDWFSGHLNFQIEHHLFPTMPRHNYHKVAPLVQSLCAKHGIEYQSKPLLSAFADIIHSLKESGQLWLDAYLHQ

SMILES	inhibition [1]	inhibition [2]	IC50 (Stearoyl-CoA desaturase) [nM]	IC50 (Acyl-CoA desaturase 1 [3]) [nM]	further results
Fc1ccc(Br)c(OC2CCN(c3ncc4nc[nH]c4n3)CC2)c1	inactive	inactive	–	–	–
Cc1ncc2sc(N3CCC(Oc4ccccc4C(F)(F)F)CC3)nc2n1	inactive	inactive	182	54	–
NC(=O)c1cnc(N2CCN(C(=O)c3ccccc3C(F)(F)F)CC2)s1	–	–	–	–	AUC(0-t) at 24 h [4]: 11 µM·h
Fc1ccc(Br)c(OC2CCN(c3ncnc4[nH]cnc34)CC2)c1	inactive	inactive	–	–	–
O=C(O)COc1nc2cnc(N3CCC(Oc4cc(F)ccc4Br)CC3)nc2s1	–	–	53	7	Ratio [5]: 3; Ratio [6]: 403; IC50 (Acyl-CoA desaturase 1 [7]): 348 nM; Ratio [8]: 173; Ratio IC50 (HepG2 [9]): < 1; Ratio IC50 (HepG2 [10]): 7
Cc1nc2nc(N3CCC(Oc4ccccc4C(F)(F)F)CC3)sc2c(=O)[nH]1	inactive	inactive	59	8	concentration at 6 h [11]: 21.8 µM; Ratio [5]: 1.1; Ratio [6]: 7; AUC(0-t) at 24 h [4]: 30 µM·h; Drug uptake [12]: Not Active
Nc1ncnc2[nH]c(N3CCC(Oc4ccccc4C(F)(F)F)CC3)nc12	inactive	inactive	–	–	–
Oc1nc2cnc(N3CCC(Oc4ccccc4C(F)(F)F)CC3)nc2[nH]1	inactive	inactive	–	–	–
FC(F)(F)c1ccccc1OC1CCN(c2ncc3[nH]cnc3n2)CC1	–	–	257	10	–
Fc1ccc(Br)c(OC2CCN(c3nc4ccccc4s3)CC2)c1	inactive	inactive	10600	477	–
O=C(O)CCc1nc2nc(N3CCC(Oc4cc(F)ccc4Br)CC3)sc2c(=O)[nH]1	–	–	24300	266	inhibition (Mus musculus [13]): inactive; concentration at 3 h [14]: 0.2 µM; Papp [15]: 2 ×10⁻⁶ cm/s; Ratio [6]: 22; concentration at 3 h [16]: 3.3 µM; IC50 (Acyl-CoA desaturase 1 [7]): 168 nM; Ratio [8]: 31; Ratio IC50 (HepG2 [9]): 145; Ratio IC50 (HepG2 [10]): 91
Nc1nc2cnc(N3CCC(Oc4cc(F)ccc4Br)CC3)nc2s1	inactive	inactive	17	1	–
O=c1[nH]ccc2nc(N3CCC(Oc4ccccc4C(F)(F)F)CC3)sc12	inactive	inactive	268	85	–
O=c1[nH]c(CO)nc2nc(N3CCC(Oc4ccccc4C(F)(F)F)CC3)sc12	inactive	inactive	16	2	–
Nc1ncnc2nc(N3CCC(Oc4ccccc4C(F)(F)F)CC3)sc12	inactive	inactive	–	56	–
FC(F)(F)c1ccccc1OC1CCN(c2ncnc3nc[nH]c23)CC1	–	–	48	10	–
O=c1[nH]c2cnc(N3CCC(Oc4ccccc4C(F)(F)F)CC3)nc2[nH]1	–	–	319	38	concentration at 6 h [11]: 24.7 µM; Ratio [5]: 0.8; Ratio [6]: 4.4; Ratio [8]: 3.6
O=C(O)CNc1nc2cnc(N3CCC(Oc4cc(F)ccc4Br)CC3)nc2s1	–	–	168	4	Ratio [5]: 21; Ratio [6]: 145; concentration at 3 h [17]: 4.1 µM; IC50 (Acyl-CoA desaturase 1 [7]): 158 nM; Ratio [8]: 41; concentration at 3 h [18]: 0.2 µM; Ratio IC50 (HepG2 [9]): 1; inhibition in vivo at 30 mg/kg (Mus musculus [19]): 72%; Ratio IC50 (HepG2 [10]): 42
Fc1ccc(Br)c(OC2CCN(c3ncnc4nc[nH]c34)CC2)c1	–	–	< 39	1	–
Fc1ccc(Br)c(OC2CCN(c3ncc4[nH]cnc4n3)CC2)c1	–	–	47	3	–
FC(F)(F)c1ccccc1OC1CCN(c2ncc3nc[nH]c3n2)CC1	inactive	inactive	–	–	–
O=c1[nH]c(N2CCC(Oc3ccccc3C(F)(F)F)CC2)nc2[nH]cnc12	inactive	inactive	378	97	–
O=c1[nH]cnc2nc(N3CCC(Oc4ccccc4C(F)(F)F)CC3)sc12	inactive	inactive	29	7	–
FC(F)(F)c1ccccc1OC1CCN(c2nc3ncccc3s2)CC1	inactive	inactive	755	83	–
FC(F)(F)c1ccccc1OC1CCN(c2ncnc3[nH]cnc23)CC1	inactive	inactive	–	–	–
